Measured values reported in ChEMBL document CHEMBL1148410, “Antitumor agents. 3. Design, synthesis, and biological evaluation of new pyridoisoquinolindione and dihydrothienoquinolindione derivatives with potent cytotoxic activity” (J Med Chem, 2004).
*1 amine or outer side, *2 acyl side, *3 side chain or, on linkers, in order; H or OH if unused. Where a SMILES comes first, the peptide text is derived from it. Bridges are numbered along the chain shown (N, C = ends). Roman numbers before positions name the chains, in order. [ ]: non-standard residue; d: D form. Actinocin(1to9) = Cc1c2oc3c(C)ccc(C(=O)[*:2])c3nc-2c(C(=O)[*:1])c(N)c1=O; NMeV = CN[C@H](C(=O)O)C(C)C; Sar = CNCC(=O)O

Key:
MT4 = assay: Concentration required to reduce proliferation of CD4+ human acute T-lymphoblastic leukemia (MT-4) cell line by 50% as determined by the MTT method; assay type: functional, cell-based
Procedure, shortened: (§1)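 Leukemia/lymphoma cells grown in RPMI 1640 with 10% FCS, 37 °C, humidified 5% CO2. Compounds were dissolved in DMSO (200 μM initial) and serially diluted in medium. Exponentially growing cells were resuspended at 1×10^5 cells/mL with the drug dilutions. Viability was read by MTT after 96 h at 37 °C. Growth was taken as % of untreated controls, and IC50 came from linear regression. Values are the mean of three independent determinations.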

MCF7 = assay: Concentration required to reduce proliferation of human breast adenocarcinoma (MCF-7) cell line by 50% as determined by the MTT method; assay type: functional, cell-based
Procedure, shortened: (§2)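 Solid-tumour-derived cells (and fibroblasts) were seeded in exponential growth at 5×10^4 cells/mL and allowed to adhere for 16 h before serial drug dilutions were added (DMSO stock 200 μM, diluted in medium). MTT viability was read 4 days later. Untreated controls went through at least three rounds of multiplication. IC50 came from linear regression of % growth versus untreated control, mean of three independent determinations.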

CCRF-SB = assay: Concentration required to reduce proliferation of human acute B-lymphoblastic (CCRF-SB) cell line by 50% as determined by the MTT method; assay type: functional, cell-based; procedure, shortened: as §1
SK-MES-1 = assay: Concentration required to reduce proliferation of human lung squamous carcinoma (SKMES-1) cell line by 50% as determined by the MTT method; assay type: functional, cell-based; procedure, shortened: as §2
CRL-7065 cell line = assay: Concentration required to reduce proliferation of human foreskin fibroblasts (CRL7065) cell line by 50% as determined by the MTT method; assay type: functional, cell-based; procedure, shortened: as §2
DU-145 = assay: Concentration required to reduce proliferation of human prostate carcinoma (DU-145) cell line by 50% as determined by the MTT method; assay type: functional, cell-based; procedure, shortened: as §2
CCRF-CEM = assay: Concentration required to reduce proliferation of CD4+ human acuteT-lymphoblastic leukemia (CCRF-CEM) cell line by 50% as determined by the MTT method; assay type: functional, cell-based; procedure, shortened: as §1
WIL2-NS = assay: Concentration required to reduce proliferation of human splenic B-lymphoblastoid (Wil2-NS) cell line by 50% as determined by the MTT method; assay type: functional, cell-based; procedure, shortened: as §1
HepG2 = assay: Concentration required to reduce proliferation of human hepatocellular carcinoma (HepG-2) cell line by 50% as determined by the MTT method; assay type: functional, cell-based; procedure, shortened: as §2
SK-MEL-28 = assay: Concentration required to reduce proliferation of human melanoma (SKMEL-28) cell line by 50% as determined by the MTT method; assay type: functional, cell-based; procedure, shortened: as §2
KB [1] = assay: Concentration required to reduce proliferation of KB subclones passaged in the presence of etoposide 7 uM (KB7D) cell line by 50% as determined by the MTT method; assay type: functional, cell-based; conditions: Homo sapiens
Procedure, shortened: (§3)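 Adherent cultures were seeded at 5×10^4 cells/mL, attached for 16 h, then exposed to serial drug dilutions. MTT viability was read after 4 days, with controls completing at least three doublings. IC50 came from linear regression, mean ±SD of three independent determinations.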

KB [2] = assay: Concentration required to reduce proliferation of KB subclones passaged in the presence of vincristine 0.02 uM (KBV20C) cell line by 50% as determined by the MTT method; conditions: Homo sapiens
KB [3] = assay: Concentration required to reduce proliferation of KB human nasopharyngeal carcinoma (KBWT) cell line by 50% as determined by the MTT method; assay type: functional, cell-based; procedure, shortened: as §3
KB [4] = assay: Concentration required to reduce proliferation of KB subclones passaged in the presence of doxorubicin 0.09 uM (KBMDR) cell line by 50% as determined by the MTT method; assay type: functional, cell-based; conditions: Homo sapiens; procedure, shortened: as §3

Row | SMILES | IC50 (MT4) [nM] | IC50 (MCF7) [nM] | IC50 (CCRF-SB) [nM] | IC50 (SK-MES-1) [nM] | IC50 (CRL-7065 cell line) [nM] | IC50 (DU-145) [nM] | IC50 (CCRF-CEM) [nM] | IC50 (WIL2-NS) [nM] | IC50 (HepG2) [nM] | IC50 (SK-MEL-28) [nM] | IC50 (KB [1]) [nM] | IC50 (KB [2]) [nM] | IC50 (KB [3]) [nM] | IC50 (KB [4]) [nM]
1 | CCOC(=O)C1=CC2C(=O)c3ncccc3C(=O)C2C(c2ccc(C)cc2)=N1 (centres undefined) | 300 | 1000 | 90 | 1000 | 70 | 1000 | 20 | 30 | 900 | 200 |  |  |  | 
2 | CCOC(=O)C1=CC2C(=O)c3cccnc3C(=O)C2C(c2ccc(OC)cc2)=N1 (centres undefined) | 1000 | 900 | 900 | 1200 | 1500 | 1500 | 1500 | 2100 | 2000 | 1000 |  |  |  | 
3 | CCOC(=O)C1=CC2C(=O)c3cccnc3C(=O)C2C(c2ccc(Cl)cc2)=N1 (centres undefined) | 700 | 500 | 700 | 500 | 900 | 1500 | 800 | 2000 | 2000 | 800 |  |  |  | 
4 | CCOC(=O)C1=CC2C(=O)c3ncccc3C(=O)C2C(c2ccc(N(C)C)cc2)=N1 (centres undefined) | 900 | 1000 | 900 | 1000 |  | 1000 | 1200 | 1400 | 900 | 900 |  |  |  | 
5 | CCOC(=O)C1(N)CSC2=C1C(=O)c1ncccc1C2=O (centres undefined) | 20 | 200 | 10 | 100 | 90 | 80 | 70 | 60 | 600 | 200 |  |  |  | 
6 | CCOC(=O)C1=CC2C(=O)c3cccnc3C(=O)C2C(c2ccc(N(C)C)cc2)=N1 (centres undefined) | 2000 | 1600 | 2200 | 1800 |  | 1900 | 2300 | 2500 | 2200 | 1900 |  |  |  | 
7 | CCOC(=O)C1=CC2C(=O)c3cccnc3C(=O)C2C(c2ccc(Br)cc2)=N1 (centres undefined) | 700 | 600 | 800 | 500 | 1300 | 1300 | 1300 | 2100 | 2300 | 900 |  |  |  | 
8 | CCOC(=O)C1=CC2C(=O)c3cccnc3C(=O)C2C(c2ccccc2)=N1 (centres undefined) | 700 | 300 | 600 | 300 |  | 1000 | 700 | 1000 | 1000 | 800 |  |  |  | 
9 | CCOC(=O)C1=CC2C(=O)c3cccnc3C(=O)C2C(c2ccc(C)cc2)=N1 (centres undefined) | 1000 | 1600 | 1000 | 1200 |  | 1900 | 1000 | 2500 | 1900 | 1300 |  |  |  | 
10 | CCOC(=O)C1(N)CSC2=C1C(=O)c1cccnc1C2=O (centres undefined) | 500 | 500 | 600 | 900 | 1700 | 1200 | 2000 | 3100 | 500 | 1100 |  |  |  | 
11 | CCOC(=O)C1=CC2C(=O)c3ncccc3C(=O)C2C(c2ccc(OC)cc2)=N1 (centres undefined) | 400 | 1500 | 100 | 1600 |  | 1500 | 100 | 90 | 1000 | 300 |  |  |  | 
12 | CCOC(=O)C1=CC2C(=O)c3ncccc3C(=O)C2C(c2ccc(Cl)cc2)=N1 (centres undefined) | 6 | 300 | 7 | 50 | 40 | 30 | 150 | 10 | 400 | 200 |  |  |  | 
13 | CCOC(=O)C1=CC2C(=O)c3ncccc3C(=O)C2C(c2ccccc2)=N1 (centres undefined) | 15 | 500 | 10 | 500 |  | 1500 | 200 | 20 | 2000 | 800 |  |  |  | 
14 | CCOC(=O)C1=CC2C(=O)c3ncccc3C(=O)C2C(c2ccc(Br)cc2)=N1 (centres undefined) | 10 | 200 | 10 | 90 | 50 | 50 | 200 | 20 | 300 | 200 |  |  |  | 
15 | CCOC(=O)C1=CC2C(=O)c3cccnc3C(=O)C2C(c2ccc([N+](=O)[O-])cc2)=N1 (centres undefined) | 10 | 200 | 15 | 80 |  | 100 | 230 | 30 | 500 | 200 |  |  |  | 
16 | Cc1c2oc3c(C)ccc(C(=O)N[C@@H]4C(=O)N[C@H](C(C)C)C(=O)N5CCC[C@H]5C(=O)N(C)CC(=O)N(C)[C@@H](C(C)C)C(=O)O[C@@H]4C)c3nc-2c(C(=O)N[C@@H]2C(=O)N[C@H](C(C)C)C(=O)N3CCC[C@H]3C(=O)N(C)CC(=O)N(C)[C@@H](C(C)C)C(=O)O[C@@H]2C)c(N)c1=O [DACTINOMYCIN] (I: T[dV]P[Sar][NMeV] / II: T[dV]P[Sar][NMeV]; ester I:1-I:C, II:1-II:C; linker I:N-II:N via Actinocin(1to9)) |  |  |  |  |  |  |  |  |  |  | 200 | 50 | 4 | 200
17 | COc1cc([C@@H]2c3cc4c(cc3[C@@H](O[C@@H]3O[C@@H]5CO[C@@H](C)O[C@H]5[C@H](O)[C@H]3O)[C@H]3COC(=O)[C@H]23)OCO4)cc(OC)c1O [ETOPOSIDE] |  |  |  |  |  |  |  |  |  |  | > 20000 | 2400 | 800 | > 20000
18 | CC[C@]1(O)C[C@H]2CN(CCc3c([nH]c4ccccc34)[C@@](C(=O)OC)(c3cc4c(cc3OC)N(C=O)[C@H]3[C@@](O)(C(=O)OC)[C@H](OC(C)=O)[C@]5(CC)C=CCN6CC[C@]43[C@@H]65)C2)C1 [VINCRISTINE] |  |  |  |  |  |  |  |  |  |  |  | 200 | 4 | 1000
